FGF22 binding: binders of human FGF22 protein, primary screen, FGF22 synaptogenesis inhibitor project, biophysical, thermal shift, single point. recombinant FGF22 thermal shift, SYPRO orange fluorescence; percent of sucrose octasulfate shift, DMSO zero. actives 1.5% (n = 340,000). Fibroblast growth factor 22 (Homo sapiens), Q9HCT0. AID 651658, 2012. activity (Tm shift, normalised), % at 9.99 µM;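 active = mean Tm shift, scaled 0 neutral to 100 positive control, at about 1.3% or above, every replicate too, limit read from the data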
SIRT5 inh: SIRT5 desuccinylase inhibitors, primary screen, biochemical, fluorescence imaging, single point, set 5; NAD-dependent protein deacylase sirtuin-5, mitochondrial (Homo sapiens), Q9NXA8; Purified SirT5, succinyl-peptide AMC, trypsin-coupled fluorescence; inhibition, % at 15 µM; actives 1.1% (n = 330,000); AID 652115, 2013; in the data active = inhibition above about 15%
FN deposition inh: inhibitors of fibronectin matrix deposition, primary screen, AH1F cells, Alexa488-fibronectin fluorescence, plate reader. AH1F fibroblasts, overnight. inhibition, % at 12.6 µM. actives 0.086% (n = 350,000);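 active = mean inhibition across replicates of 30% or more, regardless of how many single replicates reach that level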
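Assay system: AH1F fibroblasts assembling fluorescent fibronectin matrix; Amount: 10000 AH1F cells per well; Buffer or medium: DMEM, 2% serum; Probe or stimulus: Alexa488-fibronectin, 24 nM final in well; Doses: single compound dose, delivered by pin transfer; Incubation: 1 h adhesion, overnight exposure; Measured by: fluorescence 485/525 nm; Read-out: fibronectin deposition inhibition.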
ERAP1 HTS inh: human ERAP1 aminopeptidase inhibitors, primary screen, biochemical, single point, plate reader. Endoplasmic reticulum aminopeptidase 1 (Homo sapiens), Q9NZ08. recombinant ERAP1, Leu-AMC fluorescence, 60 min. inhibition, % at 10.7 µM. actives 0.15% (n = 340,000). AID 652197, 2013;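 active = mean replicate inhibition of at least 30%, or all replicates individually reaching that 30% level; inactive = mean below 30% and not every replicate reaching it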
Target sequence (Q9NZ08 whole entry, looked up): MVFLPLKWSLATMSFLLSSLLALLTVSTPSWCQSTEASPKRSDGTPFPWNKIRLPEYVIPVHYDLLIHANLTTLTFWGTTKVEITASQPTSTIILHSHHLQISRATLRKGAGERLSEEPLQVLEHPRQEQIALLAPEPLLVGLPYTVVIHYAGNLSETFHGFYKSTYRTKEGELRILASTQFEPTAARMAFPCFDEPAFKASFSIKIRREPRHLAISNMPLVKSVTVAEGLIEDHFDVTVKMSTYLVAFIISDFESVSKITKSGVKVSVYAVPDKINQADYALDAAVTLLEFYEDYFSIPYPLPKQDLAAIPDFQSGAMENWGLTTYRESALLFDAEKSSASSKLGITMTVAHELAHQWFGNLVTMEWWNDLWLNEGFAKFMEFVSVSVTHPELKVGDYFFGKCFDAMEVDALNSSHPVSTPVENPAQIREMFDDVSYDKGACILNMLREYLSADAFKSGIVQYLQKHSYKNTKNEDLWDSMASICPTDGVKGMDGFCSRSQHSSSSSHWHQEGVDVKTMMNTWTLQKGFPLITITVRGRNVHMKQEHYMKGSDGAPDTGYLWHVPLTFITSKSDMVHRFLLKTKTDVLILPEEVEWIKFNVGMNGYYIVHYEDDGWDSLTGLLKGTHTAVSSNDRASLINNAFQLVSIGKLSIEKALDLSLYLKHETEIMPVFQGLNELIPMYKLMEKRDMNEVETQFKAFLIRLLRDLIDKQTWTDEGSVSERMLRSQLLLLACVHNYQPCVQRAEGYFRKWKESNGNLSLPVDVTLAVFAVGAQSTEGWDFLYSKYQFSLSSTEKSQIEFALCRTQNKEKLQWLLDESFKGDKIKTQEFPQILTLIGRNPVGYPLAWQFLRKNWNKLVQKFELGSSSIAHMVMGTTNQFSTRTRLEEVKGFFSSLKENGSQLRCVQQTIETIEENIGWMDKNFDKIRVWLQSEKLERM
PGC1a acetyl inh: inhibitors of PGC1a acetylation signal, primary screen, cell-based, U2OS, AlphaScreen, inhibitor mode; AlphaScreen anti-acetyl-lysine; with virally co-expressed GCN5 acetyltransferase; inhibition, % at 15.6 µM; actives 0.17% (n = 350,000); AID 651687, 2012;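 active = every replicate shows inhibition of at least 40%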
Each line names hits and unclear results; the compound was inactive in the other large screens; ! = not active in a repeat. Most compounds without a hit are left out; they make up all but 2.2% or so of the library.

O=C(/C=C/c1ccc([N+](=O)[O-])cc1)OCC(=O)c1ccc[nH]1	SIRT5 inh 23
C[C@@H]1CN([C@@H](C)CO)C(=O)c2cc(Br)cnc2O[C@H]1CN(C)Cc1cccnc1	SIRT5 inh 35.6!
CCOc1ccc(CN2CCN(Cc3nc(C(C)C)cs3)CC2CCO)cc1 (stereo not given)	FGF22 binding 42.9 (no result: FN deposition inh, PGC1a acetyl inh)
Cc1noc(C)c1NC(=O)Nc1ccc2c(c1)CC(=O)N([C@H](C)CO)C[C@@H](C)[C@@H](CN(C)C(=O)NC1CCCCC1)O2	none (no result: FGF22 binding, SIRT5 inh, ERAP1 HTS inh)
Cn1cnc(C(=O)N2CCN(C(=O)OC(C)(C)C)CC2)c1C(=O)N1CCN(C(=O)OC(C)(C)C)CC1	ERAP1 HTS inh 106 (no result: SIRT5 inh)
C[C@H](CO)N1C[C@H](C)[C@H](CN(C)S(=O)(=O)c2ccccc2)OCCCC[C@H](C)Oc2ccc(NS(=O)(=O)c3cccs3)cc2C1=O	none
Cc1cccc(NC(=S)Nc2ccccn2)c1	SIRT5 inh 20 (no result: ERAP1 HTS inh)
CC(CN1CCCCC1)OC(=O)Cc1ccc(Cl)cc1 (stereo not given)	none (no result: FGF22 binding, SIRT5 inh, ERAP1 HTS inh)
CCCCCOC(=O)Cn1c(=O)oc2ccccc21	none
NS(=O)(=O)c1ccc(N=NN2CCCCC2)cc1	FGF22 binding 42.9 (no result: PGC1a acetyl inh)
CCCC#Cc1ccc2c(c1)O[C@@H](CN(C)C(=O)c1ccccc1F)[C@@H](C)CN([C@H](C)CO)S2(=O)=O	SIRT5 inh 19.7
CCOC(=O)N1CCN(C(=O)CSc2nnc(COc3ccccc3)o2)CC1	none (no result: PGC1a acetyl inh)
ClCc1csc(-c2ccccc2Cl)n1	FGF22 binding 43.2
Cc1ccc(S(=O)(=O)N2CCN(C(=O)CNC(=O)c3ccc(Cl)cc3)CC2)cc1	FGF22 binding 44
O=C(NC1CC1)c1cccc2c1C(=O)c1ccc(N3CCC(N4CCCCC4)CC3)cc1S2(=O)=O	SIRT5 inh 17
Cc1ccc(-c2ccc([C@H]3[C@H]4CN(S(=O)(=O)c5cccc(C)c5)CCCCN4[C@H]3CO)cc2)cc1	SIRT5 inh 16.9 (no result: FN deposition inh)
O=C(C[C@H]1C=C[C@@H](NC(=O)c2ccc3c(c2)OCO3)[C@@H](CO)O1)NCc1ccc(F)cc1	none (no result: FGF22 binding, PGC1a acetyl inh)
CCNC(=O)C[C@H]1CC[C@@H]2[C@H](COc3ccc(NC(=O)Nc4ccccc4F)cc3C(=O)N2C)O1	none
COc1cc2ccc(=O)oc2c(O[C@@H]2O[C@H](CO)[C@@H](O)[C@H](O)[C@H]2O)c1O	ERAP1 HTS inh 58.7
C[C@H](CO)N1C[C@H](C)[C@@H](CN(C)C(=O)Nc2cccc3ccccc23)OCCCC[C@H](C)Oc2ccc(NS(=O)(=O)c3ccc(Cl)cc3)cc2C1=O	none
CC(C)NC(=O)N[C@H]1CC[C@H](CC(=O)NCCN2CCCC2)O[C@@H]1CO	none
CCOC(=O)C1Nc2ccc(C(=O)O)cc2C2C=CCC12 (stereo not given)	none
Cc1cc(C)n2nc(SCc3nnc(-c4cccs4)o3)nc2n1	FGF22 binding 43.2 (no result: FN deposition inh)
O=C(COC(=O)c1cn(-c2ccccc2)nc1-c1ccc(F)cc1)Nc1ncc(Cl)cc1Cl	FGF22 binding 43.8 (no result: PGC1a acetyl inh)
CCCC(=O)Nc1ccc2c(c1)OC[C@@H](C)N(C(=O)C1CCCC1)C[C@H](C)[C@@H](OC)CN(C)C2=O	none
Cc1noc(C)c1NC(=O)N(C)C[C@@H]1OCCCC[C@H](C)Oc2ccc(NC(=O)NC3CCCCC3)cc2C(=O)N([C@@H](C)CO)C[C@H]1C	FGF22 binding 1.5
Cc1nn(C)c(C(=O)NNC(=S)NC2CCCCC2)c1Br	FGF22 binding 43.0 (no result: PGC1a acetyl inh)
CCCNC(=O)[C@H]1[C@H](CO)[C@H]2Cn3c(ccc(-c4ccc(F)cc4)c3=O)[C@H]2N1CC1CC1	SIRT5 inh 16 (no result: FN deposition inh, PGC1a acetyl inh)
CCCC(=O)Nc1ccc2c(c1)C(=O)N(C)C[C@@H](OC)[C@@H](C)CN(C(=O)C1CCCC1)[C@@H](C)CO2	none
Cn1c(C2=C(O)CN(c3ccccc3)C2=N)nc2ccccc21	FGF22 binding 44.3 (no result: PGC1a acetyl inh)
O=C(C[C@H]1C=C[C@@H](NC(=O)CN2CCOCC2)[C@H](CO)O1)NCCc1ccccc1	none (no result: FN deposition inh)
O=C(CSc1nnc2n1CCCCC2)NCc1ccccc1	FGF22 binding 43 (no result: SIRT5 inh)
COc1cc2c(cc1OC)C(=S)NC1(CCCC1)C2	SIRT5 inh 38.1
O=C(O)c1cccc(Cn2c(Cl)c(/C=N/NC(=O)c3ccccc3)sc2=O)c1	none (no result: FGF22 binding, SIRT5 inh, FN deposition inh, ERAP1 HTS inh)
CC(=O)N1CCN(c2ccccc2NC(=O)c2ccc(Br)o2)CC1	SIRT5 inh 27.1 (no result: FN deposition inh, PGC1a acetyl inh)
Cc1nc2nc(N)nc(OCc3ccccc3)c2nc1C	none (no result: ERAP1 HTS inh)
CSc1nc2nc3c(cc2c(=O)n1-c1ccc(C)cc1)COC(C)(C)C3	none
O=C(O)CCCC(=O)Nc1ccccc1C(=O)N1CCCC1	none (no result: FGF22 binding, SIRT5 inh, FN deposition inh, ERAP1 HTS inh)
C[C@@H]1CN([C@H](C)CO)C(=O)c2cc(NC(=O)C3CC3)ccc2O[C@H]1CN(C)Cc1ccncc1	none (no result: FN deposition inh)
C/C(CC(=O)Nc1ccc2c(c1)OCCO2)=N\NC(=O)c1cccc(O)c1	none
Cn1nc(CSc2ccccc2)c(C=O)c1Cl	SIRT5 inh 15.1
C[C@@H]1CN([C@@H](C)CO)C(=O)c2cc(-c3cccc(F)c3)cnc2O[C@@H]1CN(C)Cc1ccncc1	SIRT5 inh 20.9 (no result: FN deposition inh)
O=C1NC[C@H](CCCCN2C[C@H](Cc3ccccc3)N(CCC3CCCCC3)C(=O)C2=O)N(CCc2ccccc2)C1=O	FGF22 binding 8.8 (no result: PGC1a acetyl inh)
CCOc1ccccc1C(=O)Nc1cc(C)ccc1NC(=O)c1ccco1	FGF22 binding 1.7
CCn1c(C)cs/c1=N\S(=O)(=O)c1ccccc1	none (no result: SIRT5 inh)
C[C@@H]1CN([C@@H](C)CO)C(=O)c2cccc(NC(=O)Nc3ccc(C(F)(F)F)cc3)c2O[C@@H]1CN(C)Cc1ccccc1	none (no result: FN deposition inh)
CCOC(=O)c1cc2c(=O)n3ccccc3nc2n(Cc2ccco2)c1=NC(=O)c1ccccc1OC	ERAP1 HTS inh 36
CN1C(=O)c2ccccc2CC12c1ccccc1C(=O)N2C (stereo not given)	FGF22 binding 43.4 (no result: SIRT5 inh)
COc1cccc(C(=O)Nc2ccc3c(c2)C(=O)N(C)C[C@@H](OC)[C@H](C)CN(CCc2ccccc2)[C@@H](C)CO3)c1	none (no result: ERAP1 HTS inh)
O=C(c1cccc(Br)c1)N1CCN(c2cnn(-c3ccccc3)c(=O)c2Cl)CC1	none

High-throughput results deposited in PubChem BioAssay by Broad Institute.
